For series [1], the system named is LNCaP. As to the kind of experiment: Antiproliferative activity against human LNCAP cells after 96 hrs by propidium iodide staining-based fluorescence assay. In kind it is functional, cell-based.
The subject of series [2] is DU-145. Put plainly: Potency index, ratio of enzalutamide IC50 to test compound IC50 for human DU145 cells. The format is functional.
Series [3] concerns VCaP. Put plainly: Antiproliferative activity against human VCaP cells after 96 hrs by propidium iodide staining-based fluorescence assay. In kind it is functional, cell-based.
For series [4], the system named is LNCaP. Put plainly: Potency index, ratio of enzalutamide IC50 to test compound IC50 for human LNCAP cells. In kind it is functional.
In series [5] the test system is VCaP. As to the kind of experiment: Potency index, ratio of enzalutamide IC50 to test compound IC50 for human VCaP cells. The format is functional.
Series [6] has as its system DU-145. As to the kind of experiment: Antiproliferative activity against human DU145 cells after 96 hrs by propidium iodide staining-based fluorescence assay. In kind it is functional, cell-based.
A further series relates to HEK293. As to the kind of experiment: Cytotoxicity against HEK293 cells assessed as reduction in cell viability at 10 uM after 24 hrs by CellTiter-Blue assay relative to control. In kind it is cell-based. To be noted: human, hek293, 24 h. The gist of the method:
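HEK293 cells in DMEM with 10% FBS and 2 mM L-glutamine, seeded at 100,000 cells/ml and treated after 24 h at 10 µM for 24 h. […] Cell Titer Blue added for 2 h at 37°C, fluorescence read at 560/590 nm.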
(The colour change of resazurin is a common sign of viable cells or microbes.)

Series [7] relates to CWR22R. As to the kind of experiment: Antiproliferative activity against human 22Rv1 cells after 96 hrs by propidium iodide staining-based fluorescence assay. The format is functional, cell-based.
In series [8] the test system is CWR22R. As to the kind of experiment: Potency index, ratio of enzalutamide IC50 to test compound IC50 for human 22Rv1 cells. In kind it is functional.

Some results are limits rather than exact numbers.

As for `O=C(Nc1ccc(S(F)(F)(F)(F)F)cc1)c1ccc(Sc2ccc(O)cc2)cc1`, the Activity entry with LNCaP [1] was “Dose-dependent effect”; in the series on VCaP [3] it was “Dose-dependent effect”; in the series on DU-145 [6], “Dose-dependent effect”; in the series on HEK293, “Toxic”; in the series with CWR22R [7], “Dose-dependent effect”. Moreover, the “Ratio IC50” value in the series with DU-145 [2], in the series on LNCaP [4], in the series on VCaP [5] and in the series on CWR22R [8] was “<=8” in each case.
With `O=C(Nc1cc(C(F)(F)F)ccc1C(F)(F)F)c1ccc(Sc2ccc(O)cc2)cc1`, the Activity entry with LNCaP [1] was “Dose-dependent effect”; with VCaP [3], “Dose-dependent effect”; with DU-145 [6], “Dose-dependent effect”; in the series on HEK293 it was “Toxic”; in the series with CWR22R [7] it was “Dose-dependent effect”. Moreover, the “Ratio IC50” value in the series with DU-145 [2], with LNCaP [4], in the series with VCaP [5] and in the series with CWR22R [8] was “<=8” in each case.
For the compound `O=C(Nc1ccc(S(F)(F)(F)(F)F)cc1)c1ccc(S(=O)(=O)c2ccc(O)cc2)cc1`, the Activity entry in the series on LNCaP [1] was “Dose-dependent effect”; in the series with VCaP [3] it was “Dose-dependent effect”; in the series with DU-145 [6], “Dose-dependent effect”; in the series on HEK293, greater than 50%; in the series on CWR22R [7], “Dose-dependent effect”. Further, the “Ratio IC50” value with DU-145 [2], in the series with LNCaP [4], in the series with VCaP [5] and in the series on CWR22R [8] was “<=8” throughout.

These data come from ChEMBL document CHEMBL4261530, “Rational design and synthesis of novel phenylsulfonyl-benzamides as anti-prostate cancer agents” (Medchemcomm, 2017).
